Results published in ChEMBL document CHEMBL3875213, “Quinolines: Microwave-assisted synthesis and their antifungal, anticancer and radical scavenger properties” (Bioorg Med Chem, 2017).
Converted amounts (≈) assume the structure as drawn. The source made the active and inactive calls. The calls are words filed in the database; no cut-off is given here.

Columns and labels:
Candida albicans [1] = test: Growth inhibition of Candida albicans ATCC 10231 at 3.9 ug/ml incubated for 48 hrs under dark condition by broth microdilution assay relative to amphotericin B; assay type: functional; conditions: ATCC 10231, 48 h, read-out: GI
Method in brief: (§1)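 Yeast broth microdilution (CLSI M27-A3), RPMI-1640, inoculum 1-5 x 10^3 CFU/mL, DMSO ≤1%, 48 h at 30 °C in a moist, dark chamber. […]. Triplicate; amphotericin B as positive control.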

Candida albicans [2] = test: Growth inhibition of Candida albicans ATCC 10231 at 7.81 ug/ml incubated for 48 hrs under dark condition by broth microdilution assay relative to amphotericin B; assay type: functional; conditions: ATCC 10231, 48 h, read-out: GI; method in brief: as §1
Candida albicans [3] = test: Growth inhibition of Candida albicans ATCC 10231 at 15.62 ug/ml incubated for 48 hrs under dark condition by broth microdilution assay relative to amphotericin B; assay type: functional; conditions: ATCC 10231, 48 h, read-out: GI; method in brief: as §1
Candida albicans [4] = test: Growth inhibition of Candida albicans ATCC 10231 at 31.25 ug/ml incubated for 48 hrs under dark condition by broth microdilution assay relative to amphotericin B; assay type: functional; conditions: ATCC 10231, 48 h, read-out: GI; method in brief: as §1
Candida albicans [5] = test: Growth inhibition of Candida albicans ATCC 10231 at 62.5 ug/ml incubated for 48 hrs under dark condition by broth microdilution assay relative to amphotericin B; assay type: functional; conditions: ATCC 10231, 48 h, read-out: GI; method in brief: as §1
Candida albicans [6] = test: Growth inhibition of Candida albicans ATCC 10231 at 125 ug/ml incubated for 48 hrs under dark condition by broth microdilution assay relative to amphotericin B; assay type: functional; conditions: ATCC 10231, 48 h, read-out: GI; method in brief: as §1
Candida albicans [7] = test: Growth inhibition of Candida albicans ATCC 10231 at 250 ug/ml incubated for 48 hrs under dark condition by broth microdilution assay relative to amphotericin B; assay type: functional; conditions: ATCC 10231, 48 h, read-out: GI; method in brief: as §1
Candida albicans [8] = test: Antifungal activity against Candida albicans ATCC 10231 incubated for 48 hrs under dark condition by broth microdilution assay; assay type: functional; conditions: ATCC 10231, 48 h
Method in brief: (§2)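 Broth microdilution per CLSI M27-A3 in RPMI-1640. Inocula adjusted to 1-5 x 10^3 CFU/mL. Stocks in DMSO (≤1%), final 3.9-250.0 µg/mL. Incubated 48 h at 30 °C in a moist, dark chamber, read at OD 405. % inhibition computed from growth and sterility control wells, run in triplicate. MIC80/MIC50 taken from four-parameter logistic concentration-response curves; amphotericin B as positive control.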

[9] = Antifungal activity against Cryptococcus neoformans ATCC 32264 incubated for 48 hrs under dark condition by broth microdilution assay; assay type: functional; method in brief: as §2
[10] = Antiproliferative activity against human NCI-H226 cells harboring TP53 mutant after 24 hrs by MTT assay; assay type: functional, cell-based; conditions: NCI-H226, 24 h
Method in brief: (§3)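 Cells grown in medium with 10% foetal bovine serum and 1% L-glutamine at 37 °C, 5% CO2, seeded at 1 x 10^5 cells/well. Exposed to compound at 1.0-1,000 µg/mL for 24 h. MTT added, absorbance read at 540 nm 3 h later. IC50 obtained by non-linear regression of viability data.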

[11] = Antiproliferative activity against human CCD-19Lu cells after 24 hrs by MTT assay; assay type: cell-based; method in brief: as §3
[12] = Antiproliferative activity against human Hep2C cells after 24 hrs by MTT assay; assay type: functional, cell-based; method in brief: as §3
NCI-H226 = test: Selectivity index, ratio of IC50 for human CCD-19Lu cells to IC50 for human NCI-H226 cells; assay type: functional
Method in brief: (§4)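 Selectivity index equals IC50 in non-tumour CCD 19-Lu lung fibroblasts divided by IC50 in the tumour line. Both IC50s come from the 24 h MTT assay (read at 540 nm) over 1.0-1,000 µg/mL.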

[13] = Selectivity index, ratio of IC50 for human CCD-19Lu cells to IC50 for human Hep2C cells; assay type: functional; method in brief: as §4
[14] = Antioxidant activity assessed as DPPH radical scavenging activity at 160 uM incubated for 30 mins under dark condition; assay type: functional
Method in brief: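 Compound at 160 µM incubated with 100 µM DPPH in ethanolic medium, stirred in the dark for 30 min, read at 517 nm. Resveratrol as positive control. Three independent experiments, each in triplicate.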

[15] = Antioxidant activity assessed as DPPH radical scavenging activity incubated for 30 mins under dark condition; assay type: functional
Method in brief: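 DPPH (100 µM) in ethanolic medium, stirred 30 min in the dark, absorbance at 517 nm. Compound varied from 0 to 160 µg/mL to find the concentration scavenging 50% of radicals. Three independent experiments, each in triplicate.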

[16] = Antioxidant activity assessed as fluorescent light-induced superoxide anion scavenging activity incubated for 10 mins by nitroblue tetrazolium dye based assay; assay type: functional
Method in brief: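 Riboflavin/light superoxide system: 50 mM phosphate pH 7.8, 13 mM L-methionine, 75 µM NBT, 100 µM EDTA, 2 µM riboflavin, compound 0-200 µg/mL. Fluorescent light for 10 min at 25 °C, dark controls, scavenging measured at 575 nm. Resveratrol as reference.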

[17] = Antioxidant activity assessed as fluorescent light-induced superoxide anion scavenging activity at 160 uM incubated for 10 mins by nitroblue tetrazolium dye based assay; assay type: functional
Method in brief: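 Superoxide generated photochemically in 50 mM phosphate buffer pH 7.8 with 13 mM L-methionine, 75 µM nitroblue tetrazolium, 100 µM EDTA and 2 µM riboflavin. Compound at 160 µM. 10 min at 25 °C under fluorescent light; dark controls. Read at 575 nm. Resveratrol as positive control; three independent experiments in triplicate.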

SMILES | MIC50 (Candida albicans [8]) | MIC80 (Candida albicans [8]) | MIC50 [9] | MIC80 [9] | inhibition of growth at 3.9 µg/mL (Candida albicans [1]) | inhibition of growth at 7.81 µg/mL (Candida albicans [2]) | inhibition of growth at 15.62 µg/mL (Candida albicans [3]) | inhibition of growth at 31.25 µg/mL (Candida albicans [4]) | inhibition of growth at 62.5 µg/mL (Candida albicans [5]) | inhibition of growth at 125 µg/mL (Candida albicans [6]) | inhibition of growth at 250 µg/mL (Candida albicans [7]) | IC50 [10] | IC50 [11] | IC50 [12] | Ratio IC50 (NCI-H226) | Ratio IC50 [13] | Activity [14] | SC50 [15] | SC50 [16] | Activity [17]
O=[N+]([O-])c1cccc(-c2cc(-c3ccccc3)c3cc(Br)ccc3n2)c1 | > 250 µg/mL | > 250 µg/mL | > 250 µg/mL | > 250 µg/mL | 0% | 0% | 3.43% | 4.86% | 4.99% | 5.11% | 9.14% | 8.5 µM |  |  |  |  | 35 to 40% |  |  | 
c1ccc(-c2cc(-c3ccccc3)c3c4c(ccc3n2)OCO4)cc1 | > 250 µg/mL | > 250 µg/mL | 31.2 µg/mL (≈ 95.9 µM) | 250 µg/mL (≈ 768 µM) | 0% | 0% | 3.62% | 5.74% | 8.77% | 13.5% | 24.2% | 40 µM | 354 µM | 951 µM | 8 | 0 |  |  |  | Active
N#Cc1ccc(-c2cc(-c3ccccc3)c3cc(Br)ccc3n2)cc1 | > 250 µg/mL | > 250 µg/mL | > 250 µg/mL | > 250 µg/mL | 0% | 0% | 0% | 2.44% | 2.54% | 4.86% | 5.75% |  |  | 98.8 µM |  |  |  |  |  | Active
Brc1ccc2nc(C3CCCCC3)cc(-c3ccccc3)c2c1 | 250 µg/mL (≈ 682 µM) | > 250 µg/mL | 250 µg/mL (≈ 682 µM) | > 250 µg/mL | 0% | 0% | 0% | 1.49% | 3.29% | 11.3% | 37.2% | 91 µM | 490 µM |  | 5 |  | 45 to 55% | 118 µM | > 250 µM | Active

More lines, main results first:

MIC50 (Candida albicans [8]) | MIC80 (Candida albicans [8]) | MIC50 [9] | MIC80 [9] | SMILES | inhibition of growth at 3.9 µg/mL (Candida albicans [1]) | inhibition of growth at 7.81 µg/mL (Candida albicans [2]) | inhibition of growth at 15.62 µg/mL (Candida albicans [3]) | inhibition of growth at 31.25 µg/mL (Candida albicans [4]) | inhibition of growth at 62.5 µg/mL (Candida albicans [5]) | inhibition of growth at 125 µg/mL (Candida albicans [6]) | inhibition of growth at 250 µg/mL (Candida albicans [7]) | IC50 [10] | IC50 [11] | IC50 [12] | Ratio IC50 (NCI-H226) | Ratio IC50 [13] | Activity [14] | SC50 [15] | SC50 [16] | Activity [17]
250 µg/mL (≈ 766 µM) | > 250 µg/mL | 125 µg/mL (≈ 383 µM) | > 250 µg/mL | O=[N+]([O-])c1ccc2c(-c3ccccc3)cc(-c3ccccc3)nc2c1 | 3.42% | 4.97% | 7.07% | 10.6% | 19.8% | 38.5% | 54.8% | 559 µM |  |  |  |  |  |  |  | 
250 µg/mL (≈ 633 µM) | > 250 µg/mL | 250 µg/mL (≈ 633 µM) | > 250 µg/mL | Clc1ccc(-c2cc(-c3ccccc3)c3cc(Br)ccc3n2)cc1 | 0% | 0% | 6.88% | 6.78% | 9.38% | 24.7% | 50.5% | 1.58 µM | 528 µM | 269 µM | 356 | 1 | 45 to 55% | 180 µM | > 250 µM | 
62.5 µg/mL (≈ 166 µM) | 125 µg/mL (≈ 332 µM) | 62.5 µg/mL (≈ 166 µM) | 250 µg/mL (≈ 664 µM) | Oc1ccc(-c2cc(-c3ccccc3)c3cc(Br)ccc3n2)cc1 | 2.41% | 3.56% | 4.5% | 6.17% | 9.63% | 21.2% | 45.8% | 8 µM | 104 µM | 105 µM | 13 | 0 |  |  |  | Active
